Compound activity: PubChem BioAssay, several laboratories
Sampled rows, rich in hits. Any-hit rate of the full collection: about 4.9%.
HSF-1 act = HSF-1 activators, primary screen, NIH3T3-HGL cells, MG132 stress, luminescence, single point; NIH3T3-HGL HSF-1 luciferase reporter, 8 h; 100% = twice DMSO control signal; activation, % at 9 µM; 300,000 tested, 1.7% active;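 active = mean replicate activation of at least 50% with a set share of replicates each reaching 50%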;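 also: 0% = median of the neutral control wells and 100% = twice that signal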
CHT PAM = CHT positive allosteric modulators, primary screen, cell-based, membrane potential dye, choline EC20. High affinity choline transporter 1 (Homo sapiens), Q9GZV3. CHT-expressing cells; hits give high values; LV-AA mutant CHT in HEK293 cells. B-score at 10 µM. 310,000 tested, 0.49% active;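 active = initial fluorescence not abnormally high and integrated response B-score, plate-corrected, over 3 SD above library mean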
Target sequence (Q9GZV3 whole entry, looked up): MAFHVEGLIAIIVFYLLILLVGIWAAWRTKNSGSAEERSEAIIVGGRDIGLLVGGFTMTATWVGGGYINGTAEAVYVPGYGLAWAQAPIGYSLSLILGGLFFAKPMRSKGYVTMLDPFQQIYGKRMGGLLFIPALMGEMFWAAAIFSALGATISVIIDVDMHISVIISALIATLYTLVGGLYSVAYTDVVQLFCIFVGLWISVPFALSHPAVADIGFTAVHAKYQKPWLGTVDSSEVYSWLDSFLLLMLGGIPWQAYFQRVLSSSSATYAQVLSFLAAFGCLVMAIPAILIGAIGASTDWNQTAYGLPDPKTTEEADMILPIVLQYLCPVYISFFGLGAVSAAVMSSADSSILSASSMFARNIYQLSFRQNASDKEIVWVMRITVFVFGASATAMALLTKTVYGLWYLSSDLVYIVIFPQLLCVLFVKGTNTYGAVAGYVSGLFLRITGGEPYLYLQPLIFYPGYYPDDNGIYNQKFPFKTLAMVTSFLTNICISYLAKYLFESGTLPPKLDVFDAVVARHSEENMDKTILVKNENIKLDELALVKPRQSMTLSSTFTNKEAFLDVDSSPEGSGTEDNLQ
HSF1 inhib = HSF1 inhibitors in luciferase reporter cells, primary screen, cell-based, NIH3T3, luminescence; NIH3T3-HGL HSE-luciferase, MG132-induced, luminescence 8 h; hits give low values; activity change, negative = inhibition, % at 7.5 µM (by protocol); 300,000 tested, 0.77% active; AID 2098, 2009;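 active = more than half of replicate wells show activity change below -50%, luminescence cut by over half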;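 also: luciferase reports HSF-1 transcriptional activity via heat shock element; 0% = median of DMSO wells and -100% = zero luminescence signal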
CHT inh = inhibitors of human choline transporter CHT. High affinity choline transporter 1 (Homo sapiens), Q9GZV3. CHT-expressing cells, membrane potential dye, choline response; hits give low values. B-score at 10 µM. 310,000 tested, 0.86% active;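 active = B-score over 3 SD under the library average, and starting fluorescence ratio not unusually high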;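 also: choline stimulus applied at its EC90 after an EC20 pre-addition; B-score computed on integrated fluorescence ratio after choline addition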
Hep lipid drop = inhibitors of hepatocyte lipid droplet formation, primary screen, imaging, high-throughput imaging, BODIPY stain; inhibition, % at 6.5 µM; AML12 mouse hepatocytes, oleate lipid droplets; 240,000 tested, 0.4% active;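 active = lipid droplet intensity inhibited by at least 50%, with more than 500 cells counted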
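Test system: AML12 hepatocytes (mouse); reagent: oleate loading, 100 µM; dosing: one dose, 6.5 µM compound; incubation: overnight exposure; signal: fluorescence imaging, 20x objective, two fields per well; read-out basis: % inhibition of corrected integrated BODIPY droplet signal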
PHOSPHO1 block = PubChem AID 1565. recombinant PHOSPHO1, absorbance phosphatase assay. 290,000 tested, 1.1% active. inhibition, % at 13.3 µM. Phosphoethanolamine/phosphocholine phosphatase (Homo sapiens), Q8TCT1; in the data active = inhibition above about 60%
CHT block conf = CHT inhibitors, confirmation, cell-based, membrane potential dye, duplicate; AID 493221, 2011; 2,400 tested, 70% active; CHT-expressing cells, choline membrane potential dye; LV-to-AA substituted CHT, HEK293 cells; shares compounds with CHT inh; CHT activity remaining % of control (hits give low values), % at 10 µM;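 active = choline transporter activity left, mean of duplicates at 10 µM, below buffer-only control mean minus 3 SD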;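 also: depolarization triggered by choline at its EC90 following an EC20 pre-addition; 0% = hemicholinium-3 full block and 100% = buffer-only control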
HEK293 MPD ctr = membrane potential effects in parental HEK293, counter-screen for CHT inhibitor project, cell-based, membrane potential dye; choline response; active = decrease or increase beyond buffer ±3SD; shares compounds with CHT inh; 2,400 tested, 4% active; membrane potential ratio readout (active if shifted either direction beyond buffer ±3SD; no single direction) at 10 µM;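 also: parental cells lack the transporter so any hit is non-specific; ratio is peak minus trough fluorescence over baseline after EC90 choline challenge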
Active calls of the source: *; i = inactive; · = no result shown.

SMILES	HSF-1 act	CHT PAM	HSF1 inhib	CHT inh	Hep lipid drop	PHOSPHO1 block	CHT block conf	HEK293 MPD ctr
O=[N+]([O-])/C(C(=C(Cl)Cl)N1CCN(Cc2ccccc2)CC1)=C1\NCCN1Cc1ccc(Cl)nc1	-13.7	i	-4.4	-12.6*	15.4	-31.7	4.7%*	i
COc1ccccc1C(NC(C)=O)c1c(O)ccc2ccc(O)cc12 (configuration not stated)	-6.0	i	6.7	i	·	·	·	·
CN(C)c1ccc2nc3ccc(=[N+](C)C)cc-3sc2c1	48.4	i	25.8	i	16.4	-14.1	·	·
Cc1ccc(N=C2NC(=O)/C(=C/c3cccn3C)S2)cc1	17.9	i	15.6	i	-9.5	35.8	·	·
Cc1cc(=O)oc2cc(OCC(=O)Nc3c(Cl)cccc3C(F)(F)F)ccc12	2.4	i	-1.7	i	0.4	2.6	·	·
O=C(Cn1ncc2c1-c1ccccc1OC2)N(Cc1ccco1)C1CCCCC1	8.8	i	5.9	-4.95*	·	4.3	i	i
Nc1sc2c(c1C(=O)c1ccccc1)CCCC2	4.1	i	13.0	i	·	53.3	·	·
CC1(C)c2[nH]c3ccccc3c2C[C@@H]2C(=O)N(Cc3ccccc3)C(=O)N21	0.3	i	2.5	-6.19*	·	·	57.4%*	i
CCCCC(O)(CCCC)C(=O)NN(C(=O)c1cccnc1Cl)c1ccccc1	4.6	i	0.1	i	13.9	24.0	·	·
Cc1nnc(NCc2ccco2)s1	6.5	i	-6.9	i	·	28.4	·	·
Cc1cccn2c(=O)c3cc(C(=O)NC4CCCCC4)c(=N)n(Cc4ccccc4)c3nc12	4.8	i	6.7	i	7.6	9.6	·	·
Oc1ccc(-c2nc(-c3ccc(O)c(O)c3)cs2)cc1	36.8	i	29.6	-5.03*	·	14.1	67.8%*	i
N#Cc1ccc(C23CC4(C2)[C@H](CN(CC2CCCCC2)[C@@H]4c2ccccc2)C3c2ccc(C(F)(F)F)cc2)cc1 (some centres not stated)	-17.9	·	-4.9	·	1.9	44.1	·	·
CCN(Cc1ccncc1)C(=O)c1cc(COc2ccc(F)cc2Cl)on1	7.4	i	-2.0	-5.7*	-26.3	-0.6	48.9%*	i
CCOC(=O)N1CCN(c2nc(-c3cccs3)cc(C(F)(F)F)n2)CC1	6.2	i	-1.2	i	·	-0.1	·	·
COC(=O)c1sc(NC(=S)NNC(=O)c2c(Br)c(C)nn2C)c(C(=O)OC)c1C	31.0	i	8.8	-5.57*	-4.4	11.1	i	i
COc1ccc(-n2cccc2/C=C2\C(=N)N3N=C(C(C)C)SC3=NC2=O)cc1	13.0	i	-2.5	-6.12*	9.8	44.0	i	i
COc1ccc2c(c1)CC(C)C/C2=N\NC(=O)c1ccco1 (configuration not stated)	23.8	i	9.8	-9.52*	-2.6	-5.3	57.5%*	i
COc1ccccc1C(=O)Nc1onc(C)c1C#N	-6.4	i	-4.8	-6.36*	5.8	41.2	i	i
CCOC(=O)C(Cc1ccccc1)NC(=O)CCCC(=O)c1ccccc1 (configuration not stated)	27.2	i	1.3	-5.91*	·	·	45.4%*	i
CCn1nnnc1SCC(=O)Nc1cc(C)on1	12.6	i	-3.2	i	11.7	6.3	·	·
CC(NC(=O)COC(=O)COc1cccc2c1OC(C)(C)C2)c1ccccc1 (configuration not stated)	-12.3	i	-5.2	i	0.9	27.6	·	·
COc1cc(C=Nc2cccc(C)c2)c(O)c([N+](=O)[O-])c1	8.7	i	-1.8	-6.91*	6.2	0.3	68.0%*	i
CCc1oc(C(=O)O)cc1COC	-4.2	i	-3.1	-10.9*	·	10.7	i	i
CCOC(=O)c1c(-c2ccccc2)oc2ccc(O)c(CN3CCCC3)c12	-14.7	i	-7.3	i	·	-3.8	·	·
SMILES	HSF-1 act	CHT PAM	HSF1 inhib	CHT inh	Hep lipid drop	PHOSPHO1 block	CHT block conf	HEK293 MPD ctr
COc1cc(OC)c2c(-c3ccccc3)cc(=O)oc2c1C(CCN1CCCCC1)c1ccc(N(C)C)cc1 (configuration not stated)	-9.5	i	-2.9	-5.93*	21.9	22.1	29.0%*	i
CC(Oc1ccc(Cl)cc1Cl)C(=O)NC1=NN(c2ccccc2)C(=O)C1 (configuration not stated)	22.8	i	10.4	-6.35*	·	23.4	38.9%*	i
O=S(=O)(Cc1cc(Oc2ccccc2)nc(-c2ccccc2)n1)c1ccccc1	-54.3	i	-44.5	i	·	-5.2	·	·
Cn1cc(/C=C2\SC(=O)N(c3ccccc3)C2=O)c2ccccc21	30.5	i	19.2	-6.55*	-5.1	2.1	i	i
O=C(O)c1cc([N+](=O)[O-])cc([N+](=O)[O-])c1N1CCN(c2cccc(C(F)(F)F)c2)CC1	7.6	i	-4.6	-5.27*	-4.8	32.7	i	i
CCOc1cc(/C=C2\N=C(SCC)SC2=O)cc([N+](=O)[O-])c1OC(C)=O	12.0	i	0.2	i	·	34.6	·	·
COc1ccc(N2CCN(c3nc(NCCO)nc(N4CCOCC4)n3)CC2)cc1	23.0	i	-6.6	-6.07*	11.1	-42.5	i	i
CCc1cc(=O)oc2cc(C)cc(OC(C)C(=O)NCCN3CCOCC3)c12 (configuration not stated)	-8.4	i	-3.6	i	-0.8	24.0	·	·
O=C(N/N=C\c1cccs1)c1ccccc1-n1cccc1	-20.9	i	-7.1	-5.34*	-8.4	39.9	i	i
COc1ccc(CNC(=O)COC(=O)CC2CCCC2)cc1	-21.6	i	-10.9	-5.38*	0.3	8.8	i	i
CC(c1ccccc1)n1c(CO)nc2ccccc21 (configuration not stated)	-32.1	i	-11.6	i	-0.1	·	·	·
Cc1nn(-c2ccccc2)c(Oc2ccccc2)c1C=O	18.9	i	-0.5	i	28.5	-4.4	·	·
CC1CCN(S(=O)(=O)c2nnc(NC(=O)c3cccc([N+](=O)[O-])c3)s2)CC1	-5.9	i	-6.3	-9.58*	2.7	1.8	60.3%*	i
COc1ccc(CCNC(=O)CC(=O)NCCc2ccc(OC)cc2)cc1	-13.3	i	3.0	i	-1.5	26.9	·	·
